These results are taken from ChEMBL document CHEMBL5108057, “Development of MAO-A and 5-HT2AR Dual Inhibitors with Improved Antidepressant Activity” (J Med Chem, 2022).

Molecules are shown by their SMILES. Activity calls are given as the source filed them. The rule behind the calls is not given here.

For series [1], the species on record is Danio rerio. Kind of series: Antidepressant activity in reserpine-induced zebrafish AB depression model assessed as increase in distance traveled at 0.1 to 1 uM pretreated for 40 mins with reserpine followed by compound addition and measured for 7 days by open field test. It counts as functional, organism-based. Conditions: dose 0.1-1 µM, time 7.0 day. In outline: (§1)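 Zebrafish were exposed to 10 mg/L reserpine for 40 min. Compound (0.1, 0.5, 1 μM) or fluoxetine (1 μM) was given 24 h later for 7 days. Fish kept at 28.5 °C on a 14 h light/10 h dark cycle. Open-field and novel tank tests were video-tracked for distance, velocity, immobility and time in the top. Mean ± SD, n = 6.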

For series [2], the species on record is Danio rerio. In words: Antidepressant activity in reserpine-induced zebrafish AB depression model assessed as improved locomotion at 0.1 to 1 uM pretreated for 40 mins with reserpine followed by compound addition and measured for 7 days by novel tank test. Format: functional, organism-based. The note with it: dose 0.1-1 µM, time 7.0 day. In outline:
as §1

The test system of series [3] is Mus musculus. Kind of series: Antidepressant activity in reserpine-induced ICR mouse model assessed as increase in movement speed at 10 to 20 mg/kg pretreated with reserpine for 3 days followed by compound addition for 1 week by open field test. It counts as functional, organism-based. Conditions: dose 10-20 mg/kg, time 1.0 weeks. In a few lines:
(§2)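 Body weight was recorded daily. OFT: 5 min session scoring distance, speed, rearing and dejection. FST and TST: 6 min, with immobility scored over the last 4 min. Mean ± SD, n = 6; one-way ANOVA and t-test.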

Series [4] concerns Mus musculus. In words: Antidepressant activity in reserpine-induced ICR mouse model assessed as decrease in number of dejection at 10 to 20 mg/kg pretreated with reserpine for 3 days followed by compound addition on day 4 to 10 by open field test. Format: functional, organism-based. Conditions: dose 10-20 mg/kg, time 6.0 day. In outline: as §2
Series [5] concerns Mus musculus. Kind of series: Antidepressant activity in reserpine-induced ICR mouse model assessed as increase the number of rearing at 10 to 20 mg/kg pretreated with reserpine for 3 days followed by compound addition on day 4 to 10 by open field test. Format: functional, organism-based. The note with it: dose 10-20 mg/kg, time 6.0 day. In outline: as §2
Series [6] deals with Mus musculus. In words: Antidepressant activity in reserpine-induced ICR mouse model assessed as reduction in immobility time at 10 to 20 mg/kg pretreated with reserpine for 3 days followed by compound addition on day 4 to 10 by tail suspension test. It counts as functional, organism-based. Conditions: dose 10-20 mg/kg, time 6.0 day. In outline:
as §2

For series [7], the system named is Mus musculus. In words: Antidepressant activity in chronic unpredictable mild stress ICR mouse model assessed as increase in total distance traveled at 10 to 20 mg/kg administered for 2 weeks by open field test. Format: functional, organism-based. Conditions: dose 10-20 mg/kg. In outline: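 ICR mice received CUMS for 4 weeks: 11 stressors given randomly twice daily, 42 days in total. OFT: 5 min session scoring distance, speed, rearing and dejection. FST/TST: 6 min, with immobility scored over the last 4 min. Sucrose preference test was also run. Mean ± SD, n = 6.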

Series [8] can be described thus: Toxicity in mouse assessed as toxic effect on kidney at 10 to 20 mg/kg by H and E staining based assay. It counts as organism-based. The note with it: in vivo, dose 10-20 mg/kg. In outline: (§3)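 Mice given compound at 10 or 20 mg/kg, with fluoxetine 20 mg/kg as comparator. Paraffin tissue sections of 4 μm were cut. Staining: hematoxylin 5 min, 75% HCl-ethanol differentiation 30 s, eosin 2 min. Organs (liver, kidney, lung, heart, spleen) examined at ×400; hippocampus (CA1, CA3, DG) at ×200.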

In a further series the test system is Hippocampus. Kind of series: Antidepressant activity in mouse hippocampal tissue assessed as reduction in neuronal cell damage at 10 to 20 mg/kg by H and E staining based assay. Format: functional, organism-based. Conditions: dose 10-20 mg/kg. In a few lines:
as §3

A short description of series [9]: AUC(0 to infinity) in Sprague-Dawley rat at 10 mg/kg, IG measured upto 1440 mins by LC-MS/MS analysis. The arrangement: time < 1440 min, dose 10 mg/kg, route ig. It counts as ADME, organism-based. The note with it: in vivo, po.
The nature of series [10]: MRT infinity in Sprague-Dawley rat at 10 mg/kg, IG measured upto 1440 mins by LC-MS/MS analysis. It counts as ADME, organism-based. Conditions: in vivo, po.
Series [11] is described as follows: Bioavailability in Sprague-Dawley rat at 2 mg/kg, iv measured upto 1440 mins by LC-MS/MS analysis. Format: ADME, organism-based. The note with it: in vivo.

On to `O=C1c2ccccc2-c2nccc3cc(OCCCCCN4CCN(c5ccccc5F)CC4)cc1c23`, for which the result in the series listed under Danio rerio [1], in the series filed under Danio rerio [2], in the series with Mus musculus [3], with Mus musculus [4], in the series with Mus musculus [5] and in the series with Mus musculus [6] was Active. Besides, the outcome in the series with Mus musculus [7] and with Hippocampus was Active. For the same compound, the Activity result in series [8] was “Non-Toxic”. Further, in series [9], the area under the curve AUC(0-inf) is 504 ng·h/mL. The same compound displayed an MRT inf in series [10] of 4.94 h. The compound further showed a bioavailability in series [11] of 4.4%.
